Compounds with a hit are over-represented: about 2.7% of the library has one in this group of screens.
PP1 inh: PP1-alpha (human) inhibition in PP5 counter-screen; P62136; purified PP1alpha, OMFP fluorescence; inhibition, % at 6.7 µM; 0.9% of 320,000 active; AID 2235;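 active = inhibition above the mean inhibition of all tested compounds plus 3 SD, computed separately for each screening campaign, cut at about 15% in these data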
Target sequence (P62136 whole entry, looked up): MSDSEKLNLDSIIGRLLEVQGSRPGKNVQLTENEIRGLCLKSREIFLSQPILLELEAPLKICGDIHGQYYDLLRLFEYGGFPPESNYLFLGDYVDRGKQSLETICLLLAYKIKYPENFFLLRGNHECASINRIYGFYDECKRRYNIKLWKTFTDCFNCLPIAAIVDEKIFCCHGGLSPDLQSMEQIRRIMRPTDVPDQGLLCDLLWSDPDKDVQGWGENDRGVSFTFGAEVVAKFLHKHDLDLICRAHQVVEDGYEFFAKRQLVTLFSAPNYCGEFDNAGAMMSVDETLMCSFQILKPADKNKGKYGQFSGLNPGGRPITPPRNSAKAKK
HNF4A DNA FP: change in binding of human HNF4 alpha to DNA; P41235; HNF4a-FITC DNA binding, fluorescence polarization, 1 h; activity change, % at 10 µM; 0.3% of 360,000 active; AID 1224865; in the data active = activity change above about 30%, passing the limit was not always enough
Rpn11 block: inhibitors of human proteasome Rpn11. O00487. human 26S proteasome, Ub4-pepOG fluorescence polarization; 20S core pre-blocked with epoxomicin. inhibition, % at 20 µM. 0.59% of 360,000 active;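 active = inhibition at 20 µM, scaled to each plate's controls, above about 33%, limit read from the data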
Target sequence (O00487 whole entry, looked up): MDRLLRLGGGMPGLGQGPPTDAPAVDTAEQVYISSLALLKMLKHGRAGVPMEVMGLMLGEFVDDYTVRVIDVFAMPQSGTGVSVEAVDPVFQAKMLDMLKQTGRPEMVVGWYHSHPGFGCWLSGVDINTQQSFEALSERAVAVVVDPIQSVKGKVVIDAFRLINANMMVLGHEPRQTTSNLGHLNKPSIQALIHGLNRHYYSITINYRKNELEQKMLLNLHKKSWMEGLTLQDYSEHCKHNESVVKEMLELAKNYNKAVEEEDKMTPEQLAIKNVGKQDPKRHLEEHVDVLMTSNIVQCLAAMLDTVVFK
CSN inh: inhibitors of human CSN-mediated cullin deneddylation; Q92905; Purified CSN, SCF-Nedd8-OG deneddylation, fluorescence polarization; inhibition, % at 12.5 µM; 0.38% of 360,000 active; AID 651999;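 active = pattern-corrected inhibition above about 35%, with an unprinted fluorescence ratio check between 0.5 and 1.5, limit read from the data, passing the limit was not always enough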;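 also: 0% = enzyme with substrate and 100% = substrate without enzyme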
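Test system: purified human Csn5 enzyme expressed in HEK293T cells. Amount: 0.24 nM enzyme. Reagent: SCFSkp2-Nedd8OG substrate at 10 nM final. Schedule: 90 min incubation of compound, enzyme and substrate at room temperature. Detection: fluorescence polarization. Read-out: % inhibition of substrate cleavage by Csn5.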
NadD inh: inhibitors of Staphylococcus aureus NadD; purified NadD enzyme, colorimetric absorbance read-out; inhibition, % at 20 µM; 0.78% of 360,000 active; AID 602399; in the data active = inhibition above about 26%
TPT1 inh: blocks Candida albicans tRNA 2'-phosphotransferase; recombinant caTPT1, FP RNA substrate dephosphorylation; inhibition, % at 5 µM; 0.81% of 300,000 active;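 active = inhibition above the mean of all tested compounds plus 3 SD, set per screening campaign, cut at about 24% in these data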;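 also: plate controls were DMSO alone for no effect and ferristatin control at 100 nM for full effect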
TPT1 inh confirm: confirmation of Candida albicans TPT1 inhibitors; shares compounds with TPT1 inh; recombinant caTPT1, fluorescence polarization, RNase T1 coupled; AID 2149; 74% of 2,400 active; inhibition, % at 5 µM;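 active = inhibition above the primary screen limit, the mean inhibition of all tested compounds plus 3 SD, cut at about 25% in these data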
RNase T1 inh: counter-screen for TPT1 inhibitors: inhibitors of Aspergillus oryzae RNase T1; 83% of 2,400 active; RNase T1 cleavage, fluorescence polarization, 1536-well; AID 2153; inhibition, % at 5 µM; shares compounds with TPT1 inh;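 active = inhibition above the solvent-only control well mean plus 3 SD, limit set per screening run, cut at about 23% in these data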;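 also: plate controls were DMSO wells with enzyme for no effect and wells without RNase T1 for full effect; inhibitors block cleavage so intact labeled substrate keeps polarization high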
Rpn11 inh conf: confirmation of human proteasome Rpn11 inhibitors | AID 602318 | inhibition, % at 20 µM | purified human 26S proteasome, Ub4-pepOG fluorescence polarization; proteasome pretreated with epoxomicin | shares compounds with Rpn11 block | 29% of 1,900 active
MMP-2 counter-1: MMP-2 (human) inhibition counter-screen. shares compounds with Rpn11 block. recombinant MMP-2, FRET peptide cleavage fluorescence. inhibition, % at 20 µM. 4% of 1,900 active. AID 602330;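 also: human MMP-2 activated beforehand with APMA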
Thrombin inh: blocks bovine thrombin, flagging nonselective RPN11 hits. shares compounds with Rpn11 block. bovine thrombin cleavage of Ub4-pepOG, fluorescence polarization. inhibition, % at 20 µM. 13% of 1,900 active. AID 602333;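 active = mean inhibition at least 40% at 20 µM, or signal 3 deviations below plate average, so some actives read negative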;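 also: plate controls were thrombin with DMSO for no effect and buffer wells lacking thrombin for full effect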
NadD inh conf: confirmation of Staphylococcus aureus NadD inhibitors. shares compounds with NadD inh. purified S. aureus NadD, colorimetric enzyme assay. 13% of 2,000 active. AID 624309. inhibition, % at 20 µM; in the data active = inhibition mostly above about 42%, no sharp cut-off; inactive = mostly below about 42%
CSN5 deneddyl: validation of inhibitors of human CSN-mediated cullin deneddylation. shares compounds with CSN inh. Csn5 deneddylation of SCF-Nedd8OG, fluorescence polarization, 90 min. inhibition, % at 16.6 µM. 62% of 540 active. AID 720654; in the data active = inhibition above about 50%;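 also: 0% = DMSO with enzyme and 100% = no enzyme wells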
MMP-2 counter-2: counter-screen for CSN deneddylation inhibitors: human MMP-2 inhibition. shares compounds with CSN inh. recombinant MMP-2, FRET substrate fluorescence, 60 min. inhibition, % at 16.6 µM. 33% of 540 active. AID 720655;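 active = corrected plate-normalized z-score of 5 or more, or -5 or less, or inhibition of 15% or more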;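 also: plate controls were DMSO wells with enzyme for no effect and buffer wells lacking MMP-2 for full effect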
Thrombin counter: counter-screen for CSN deneddylation inhibitors: bovine thrombin inhibition; shares compounds with CSN inh; bovine thrombin cleavage of Ub4-pepOG, fluorescence polarization; inhibition, % at 16.6 µM; 49% of 540 active;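 active = inhibition at or above a set limit, with a fluorescence interference ratio between 0.5 and a set maximum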
Starred values were filed as active, the others as inactive. Rule as the data show it, unless noted: active = inhibition above about 40%; inactive = the rest.

Screening COc1ccccc1C(=O)NC(CCSC)C(=O)OCC(=O)N1CCN(S(=O)(=O)c2ccc(C)cc2)CC1 (centres undefined) returned HNF4A DNA FP 7.4, Rpn11 block 7.5, CSN inh 2.8 and NadD inh -3.7.
CC[C@]12c3[nH]c4ccc(Cl)cc4c3CCN1C(=O)[C@@H](CC(=O)NCc1ccco1)C[C@@H]2C(=O)N1CCN(C(=O)c2ccco2)CC1 was read as HNF4A DNA FP 2.8, Rpn11 block 2.0, CSN inh -2.8 and NadD inh 2.2.
Screening Cc1ccc(/C=N/N2CCN(Cc3ccc(C)cc3)CC2)cc1 returned PP1 inh -5.6, HNF4A DNA FP 1.3, Rpn11 block 4.2, CSN inh 2.5, NadD inh 2.6 and TPT1 inh -1.7.
Screening CCOC(=O)c1c(-c2ccccc2)csc1NC(=O)/C(C#N)=C/c1ccc(O)c(OC)c1 returned PP1 inh 5.8, HNF4A DNA FP 141.1, CSN inh 124.5, NadD inh 44.5*, TPT1 inh 177.8*, TPT1 inh confirm 192.0*, RNase T1 inh 174.1* and NadD inh conf 16.1.
For COc1ccc(C(=O)OCC(N)=O)cc1[N+](=O)[O-] the results were PP1 inh -0.7, HNF4A DNA FP 0.0, Rpn11 block 3.4, CSN inh -5.1, NadD inh 1.6 and TPT1 inh 1.6.
Screening CC1=CN2C(=N)/C(=C/c3ccc([N+](=O)[O-])o3)C(=O)N=C2S1 returned PP1 inh 6.9, HNF4A DNA FP 66.3*, CSN inh 102.3*, NadD inh 7.1, TPT1 inh 77.2*, TPT1 inh confirm 117.5*, RNase T1 inh 117.7*, CSN5 deneddyl 52.0*, MMP-2 counter-2 10.0 and Thrombin counter 91.5*.
For COc1ccc(N(CC(=O)N/N=C/c2ccc(-c3ccc([N+](=O)[O-])cc3)o2)S(=O)(=O)c2ccc(C)cc2)cc1Cl the results were PP1 inh 14.5, HNF4A DNA FP 21.6, Rpn11 block 31.8, CSN inh 14.5, NadD inh 39.8*, TPT1 inh 43.3*, TPT1 inh confirm 41.8*, RNase T1 inh 50.8* and NadD inh conf 2.2.
Screening O=C(N/N=C/c1cc(Br)cc(Cl)c1O)c1ccc2c(c1)OCO2 returned PP1 inh 3.9, HNF4A DNA FP 16.7, Rpn11 block active, CSN inh 100.3*, NadD inh 4.1, TPT1 inh 35.2*, TPT1 inh confirm 32.5*, RNase T1 inh 44.6*, Rpn11 inh conf 198.2*, MMP-2 counter-1 24.8, Thrombin inh 13.4, CSN5 deneddyl -106.3, MMP-2 counter-2 29.2* and Thrombin counter 19.9*.
For CCCN1C=CC(=CC=C(C#N)C#N)C=C1 the results were PP1 inh -0.7, HNF4A DNA FP 121.1, CSN inh 82.6*, NadD inh 0.7, TPT1 inh 143.8*, TPT1 inh confirm 165.1*, RNase T1 inh 161.4*, CSN5 deneddyl 22.9, MMP-2 counter-2 5.1 and Thrombin counter 82.7*.
COc1ccc(C(=O)CSc2ccc(-c3ccccc3)nn2)cc1 was read as PP1 inh 3.2, HNF4A DNA FP -0.2, Rpn11 block -1.5, CSN inh 0.0, NadD inh -1.1 and TPT1 inh -3.1.
Screening CC(C)C(C(=O)NCc1ccccc1)N(C)Cc1ccc(Cl)c(Cl)c1 (centres undefined) returned HNF4A DNA FP 3.4 and CSN inh -3.0.
`CCN1CCCC1CNC(=O)c1cc(S(=O)(=O)N(C)C)ccc1Cl` (centres undefined) gave PP1 inh -7.5, HNF4A DNA FP -2.5, Rpn11 block -0.4, CSN inh 4.7, NadD inh -4.1 and TPT1 inh -1.5.
COc1ccc(NC(=O)CSc2ccc3c4c(cccc24)C(=O)c2ccccc2-3)cc1 was read as PP1 inh 3.9, HNF4A DNA FP -21.3, Rpn11 block -57.3, CSN inh 14.8, NadD inh 32.8*, TPT1 inh 25.7*, TPT1 inh confirm 28.2*, RNase T1 inh 41.1* and NadD inh conf 1.6.
`CCOc1cccc2sc(N(CCCN(C)C)C(=O)c3ccc(S(=O)(=O)N4CCc5ccccc5C4)cc3)nc12` gave PP1 inh 13.0, HNF4A DNA FP 3.0, Rpn11 block 4.8, CSN inh -2.7, NadD inh 4.5 and TPT1 inh -3.2.
For C(=C\c1ccco1)/C1=NN(c2ccccc2)C(c2ccco2)C1 (centres undefined) the results were PP1 inh 2.2, HNF4A DNA FP 32.6, Rpn11 block 72.0*, CSN inh 84.0*, NadD inh 21.7, TPT1 inh 53.4*, TPT1 inh confirm 38.2*, RNase T1 inh 46.6*, Rpn11 inh conf 70.2*, MMP-2 counter-1 6.6, Thrombin inh 54.7*, CSN5 deneddyl 62.5*, MMP-2 counter-2 -3.1 and Thrombin counter 31.4*.
Nc1[nH]c2cc([N+](=O)[O-])ccc2c1-c1ccccn1 was read as PP1 inh 3.3, HNF4A DNA FP 91.4*, CSN inh 63.9*, NadD inh 0.4, TPT1 inh 101.1*, TPT1 inh confirm 102.3*, RNase T1 inh 105.5*, CSN5 deneddyl 49.0, MMP-2 counter-2 -4.8 and Thrombin counter 43.8*.
